Source: PubChem BioAssay (several laboratories)
Shown is part of a subset that was picked to be rich in hits.
HePTP inhibitor = blocks human HePTP tyrosine phosphatase; P35236; recombinant HePTP phosphatase activity, OD absorbance; inhibition, % at 20 µM; 110,000 tested, 0.64% active; AID 521; in the data active = inhibition above about 50%;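 note: plate controls were vehicle for no effect and reference inhibitor for full effect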
MMP13 inh = blocks human MMP13 activity. 65,000 tested, 0.07% active. P45452. inhibition, % at 4 µM. MMP-13 fTHP FRET cleavage, Mca fluorescence;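 active = inhibition above the mean of compound-free control plate wells plus 3 SD, cut at about 14% in these data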;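 note: 0% = DMSO wells and 100% = wells with reference MMP-13 inhibitor after basal subtraction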
Ecoli WT expand = E. coli BW25113 growth inhibition, expanded screen; OD600 absorbance; growth inhibition, % at 100 µM; 98,000 tested, 0.15% active; AID 710;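 active = growth inhibition above about 50% at one test dose, limit read from the data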;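 note: growth measured after 20 h incubation at 37 °C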
Ec RNAP inh = inhibitors of Escherichia coli RNA polymerase; P0A8V2; E. coli RNA polymerase, fluorescence transcription assay; inhibition, %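 (tested at 10 µM)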; 62,000 tested, 0.2% active; in the data active = inhibition above about 20%;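 note: 0% = enzyme without compound and 100% = no enzyme blank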
Target sequence (P0A8V2 whole entry, looked up): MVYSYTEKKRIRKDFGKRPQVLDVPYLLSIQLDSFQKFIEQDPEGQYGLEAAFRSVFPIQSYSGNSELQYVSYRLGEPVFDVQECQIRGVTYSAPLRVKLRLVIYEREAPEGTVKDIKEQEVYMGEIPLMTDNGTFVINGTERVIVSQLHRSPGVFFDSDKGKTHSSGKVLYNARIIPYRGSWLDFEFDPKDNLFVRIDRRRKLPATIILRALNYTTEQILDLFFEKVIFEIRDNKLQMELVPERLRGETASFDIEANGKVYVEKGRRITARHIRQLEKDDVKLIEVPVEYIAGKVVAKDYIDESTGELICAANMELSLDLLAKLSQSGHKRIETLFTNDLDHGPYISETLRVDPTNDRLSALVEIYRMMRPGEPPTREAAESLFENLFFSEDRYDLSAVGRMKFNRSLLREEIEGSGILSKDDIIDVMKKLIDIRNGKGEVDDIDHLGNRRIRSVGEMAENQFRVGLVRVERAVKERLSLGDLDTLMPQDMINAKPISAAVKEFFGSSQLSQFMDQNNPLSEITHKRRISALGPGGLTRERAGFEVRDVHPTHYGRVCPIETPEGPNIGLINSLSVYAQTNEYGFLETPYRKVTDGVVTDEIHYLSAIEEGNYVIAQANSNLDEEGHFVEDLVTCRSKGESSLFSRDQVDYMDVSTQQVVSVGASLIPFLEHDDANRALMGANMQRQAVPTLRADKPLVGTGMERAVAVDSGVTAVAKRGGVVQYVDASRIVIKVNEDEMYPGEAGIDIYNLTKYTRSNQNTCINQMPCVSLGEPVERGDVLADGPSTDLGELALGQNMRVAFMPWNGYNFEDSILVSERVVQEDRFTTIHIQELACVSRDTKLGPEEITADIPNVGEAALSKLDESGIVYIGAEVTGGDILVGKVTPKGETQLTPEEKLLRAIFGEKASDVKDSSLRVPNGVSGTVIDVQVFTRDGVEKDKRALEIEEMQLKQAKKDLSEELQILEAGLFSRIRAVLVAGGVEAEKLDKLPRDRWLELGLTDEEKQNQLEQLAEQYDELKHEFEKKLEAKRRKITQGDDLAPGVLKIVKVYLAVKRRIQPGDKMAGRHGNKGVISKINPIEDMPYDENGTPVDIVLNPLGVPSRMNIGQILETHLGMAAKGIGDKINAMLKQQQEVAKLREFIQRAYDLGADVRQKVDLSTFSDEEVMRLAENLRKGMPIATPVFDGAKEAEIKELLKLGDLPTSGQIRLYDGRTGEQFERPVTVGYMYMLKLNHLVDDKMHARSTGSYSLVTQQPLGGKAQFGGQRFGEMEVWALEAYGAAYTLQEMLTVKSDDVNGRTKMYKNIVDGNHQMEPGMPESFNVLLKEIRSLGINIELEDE
AP ELISA ortho = alternative pathway complement inhibition, orthogonal assay; 62,000 tested, 0.08% active; Human serum alternative complement pathway, LPS-coated ELISA, C3 deposition; tested in compound mixtures; AID 1235; inhibition, % at 5 µM;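 active = inhibition above 30% in each of the two pooled mixtures holding the compound, so the lower value exceeds 30%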;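 note: 0% = serum in Mg-EGTA without compound and 100% = EDTA serum blank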
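Assay system: human serum alternative complement pathway, C3 deposition on LPS-coated wells; Dosing: 5 µM per compound in ten-compound mixtures; Detection: Anti-C3 ELISA, OD 450 nm; Buffer or medium: Mg2+-EGTA GVB++ buffer containing human serum at 1:15 dilution; Timing: 1 h at 37 °C; Replication: two different pools per compound.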
tolC growth inh = blocks growth of E. coli BW25113 tolC mutant; growth inhibition, % at 10 µM (by protocol); AID 573; OD615; 65,000 tested, 2.2% active;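 active = growth inhibition at or above a cutoff equal to the mean over every tested compound plus 3 SD, cut at about 60% in these data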;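 note: growth measured after 20 h incubation at 37 °C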
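Assay system: tolC-deleted E. coli BW25113. Medium: kanamycin-containing LB broth (50 µg/mL). Dosing: 10 µM final, single dose. Timing: bacterial growth with compound for 20 h at 37 °C. Detection: A615 absorbance measurement. Read-out basis: growth inhibition in percent.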
* = called active by the depositor.

`Cc1cc(=O)[nH]c(-n2nc(C)cc2C)n1` gave HePTP inhibitor -2, MMP13 inh 0, Ecoli WT expand 57*, AP ELISA ortho 3 and tolC growth inh 75*.
CCOC(=O)C1CCCN(c2nc3ccccc3nc2C(C#N)C(=O)OC(C)COC)C1 (stereo unspecified) was read as HePTP inhibitor 3, MMP13 inh 0, Ec RNAP inh 21*, AP ELISA ortho 18 and tolC growth inh -4.
CCOc1cccc(NC(=O)C2CC(=O)N(C)C(=Nc3cccc(F)c3)S2)c1 (stereo unspecified) was read as HePTP inhibitor 9, MMP13 inh 5, Ecoli WT expand -2, Ec RNAP inh 7, AP ELISA ortho 3 and tolC growth inh 88*.
For Cn1c(NC(=O)c2ccccc2NC(=O)C(C)(C)C)nc2ccccc21 the results were HePTP inhibitor 13, MMP13 inh 2, Ecoli WT expand -1, Ec RNAP inh -1, AP ELISA ortho 10 and tolC growth inh 99*.
For CCP(=O)(CC)CCP(=O)(c1ccccc1)c1ccccc1 the results were HePTP inhibitor 8.
Screening Cc1ccc(-c2csc3ncn(-n4c(C)ccc4C)c(=O)c23)o1 returned HePTP inhibitor 2, MMP13 inh 6, Ecoli WT expand -9, Ec RNAP inh 3, AP ELISA ortho 4 and tolC growth inh 67*.
CCOc1ccccc1OCCOc1ccc(Cl)c(CC)c1 was read as HePTP inhibitor 6.
COc1ccc(C(=O)N2CCN(C(=O)c3ccc([N+](=O)[O-])cc3)CC2)cc1 was read as HePTP inhibitor 5.
For CC(C)OCC(O)Cn1c2ccccc2c2ccccc21 (stereo unspecified) the results were HePTP inhibitor -13.
`CCOC(=O)c1ccc(N2NC(=O)/C(=C/c3cccc(OC)c3O)C2=O)cc1` gave HePTP inhibitor 55*.
Screening COc1ccc(-c2cc(C(=O)N3CCc4ccccc4C3)no2)cc1OC returned HePTP inhibitor -12, MMP13 inh -2, Ecoli WT expand -24, Ec RNAP inh 8, AP ELISA ortho 0 and tolC growth inh 75*.
`Cc1noc(NS(=O)(=O)c2ccc(NC(=O)COc3ccc(Cl)cc3Cl)cc2)c1C` gave HePTP inhibitor 6, MMP13 inh 6, Ecoli WT expand 5, Ec RNAP inh 3, AP ELISA ortho 8 and tolC growth inh 63*.
Fc1ccc(-c2cc(C(F)(F)F)nc(NCC3CCCO3)n2)cc1 (stereo unspecified) was read as HePTP inhibitor 1, MMP13 inh -2, Ecoli WT expand 0, Ec RNAP inh 3, AP ELISA ortho 12 and tolC growth inh 100*.
`CCOC(=O)c1ccc(N/C(N)=N/c2nc(C(F)(F)F)cc(=O)[nH]2)cc1` gave HePTP inhibitor 0.
Screening CCOC(=O)c1c(NC(=O)c2ccccc2C)sc(C(=O)Nc2ccccc2F)c1C returned HePTP inhibitor -3.
C=CCN1C(=O)/C(=C\c2ccc(I)o2)C(=O)NC1=S was read as HePTP inhibitor 13.
Screening COc1ccc(Cl)cc1NC(=O)c1cc2nc(-c3ccccc3)cc(C)n2n1 returned HePTP inhibitor 103*.
Screening COc1cccc(NC(=O)/C(=C\c2cccc(Br)c2)NC(=O)c2ccccc2)c1 returned HePTP inhibitor -15.
`O=C(Nc1nnc(C2CC2)o1)c1ccc(S(=O)(=O)N2CCCc3ccccc32)cc1` gave HePTP inhibitor -5, MMP13 inh 10, Ecoli WT expand 6, Ec RNAP inh -1, AP ELISA ortho 11 and tolC growth inh 100*.
O=C(Nc1nnc(-c2ccccc2)o1)c1ccc(Cl)cc1 was read as HePTP inhibitor -3, MMP13 inh 5, Ecoli WT expand 49, AP ELISA ortho 1 and tolC growth inh 99*.
